Measurements from different studies.
Lines come from different studies, so protocols differ.
Target: Phosphatidylinositol 4-phosphate 3-kinase C2 domain-containing subunit alpha (PIK3C2A, Homo sapiens, UniProt O00443)
Action: inhibitor

| SMILES | assay | conditions | quantity | value |
| --- | --- | --- | --- | --- |
| Cc1ccc(C(=O)NCc2ccsc2)cc1C#Cc1cn(C(C)C)c2ncnc(N)c12 | enzyme activity | 1 µM | activity vs control | 98% |
| Cc1cc(NC(=O)c2cccc3cc(-c4cccc5[nH]nc(N)c45)ccc23)ccc1F | enzyme activity | 0.1 µM | activity vs control | 108% |
| CN1CC(Oc2cnc(C#N)cc2-c2ccn3nc(NC(=O)C4CC4)cc3c2)C1 | enzyme activity | 1 µM | inhibition | -4% |
| Cc1ccc(NC(=O)c2ccc(C)c(C(F)(F)F)c2)cc1C#Cc1nn(C2CCC(O)CC2)c2ncnc(N)c12 (stereo not drawn) | cell-free assay | 10 µM | remaining signal | 92% |
| COc1cc(Cl)c(C(=O)N[C@@H](CN[C@H]2CC[C@@H](N)CC2)Cc2ccc(C#N)cc2)cc1-c1ccc(CN[C@H](C)c2ccc(C)cc2)o1 | enzyme activity | 1 µM | remaining activity | 93% |
| O=C(CSc1nc2nccnc2c(=O)n1CCc1ccccc1)Nc1ccccc1 | enzyme activity | 10 µM | inhibition | 93% |
| C=CC(=O)Nc1cc(Nc2nccc(Nc3cc(Cl)c(F)cc3C(C)(C)O)n2)c(OC)cc1N1CC[C@@H](N(C)C)C1 | enzyme activity | 1 µM | inhibition | -2% |
| CC(C)CCn1c(SCC(=O)Nc2ccccc2C(F)(F)F)nc2nccnc2c1=O | enzyme activity | 10 µM | inhibition | 84% |
| Cc1cnc(NC2CCOCC2)nc1-n1cnc(C(=O)NC(CN)c2cc(F)cc(Cl)c2)c1 (stereo not drawn) | enzyme activity, radiometric | 1 µM | remaining activity | 100% |
